The record followed here is ChEMBL document CHEMBL3871270, “Structural and Biochemical Characterization of the Interaction of Tubulin with Potent Natural Analogues of Podophyllotoxin” (J Nat Prod, 2016).

Active and inactive are the calls of the source. The calls are words filed in the database; no cut-off is given here.

Assay [1] is filed under the species Homo sapiens. Briefly: Inhibition of tubulin assembly (unknown origin) assessed as decrease in pelleted microtubules up to 40 uM after 20 mins. Put shortly: (§1)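 Purified tubulin was assembled at 30 μM, above its 3.3 μM critical concentration, in the presence of compound. The resulting microtubules were pelleted by mild centrifugation to quantify assembly.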
For assay [2], the species on record is Homo sapiens. Briefly: Binding affinity to tubulin alpha/beta dimer (unknown origin) at 300 uM by STD-NMR method.
For assay [3], the system named is A549. Briefly: Binding affinity to alpha-tubulin in human A549 cells assessed as induction of microtubule depolymerization by measuring formation of abnormal type 4 spindles at 100 nM after 24 hrs by immunofluorescence microscopy. The assay is classed as cell-based. Put shortly: (§2)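 A549 cells were exposed to compound or DMSO vehicle for 24 h. They were then stained with DM1A anti-α-tubulin monoclonal antibody for microtubules and Hoechst 33342 for DNA. Cytoplasmic microtubule networks and mitotic spindle morphology, including abnormal type IV ball-shaped spindles, were examined by immunofluorescence microscopy.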

Assay [4] is described as follows: Cell cycle arrest in human A549 cells assessed as accumulation at G2/M phase at 100 nM after 20 hrs by propidium iodide staining based flow cytometry. The assay is classed as functional. The procedure, abridged: (§3)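 A549 cells were grown for 20 h with compound across 20 nM to 25 μM. DMSO was the negative control and paclitaxel (30−50 nM) the positive control. The percentage of cells in each cell-cycle phase was determined from flow cytometry DNA histograms.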

Assay [5] in a line: Cytotoxicity against human A549 cells assessed as decrease in cell viability after 48 hrs by MTT assay. The assay is classed as functional, cell-based. Conditions: A549, 48 h. Put shortly:
(§4)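 A549 lung and A2780 ovarian human carcinoma cells were treated for 48 h, and viability was read by MTT assay. IC50 values are given as mean ± standard error of three independent experiments.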

Assay [6] is described as follows: Cytotoxicity against human A2780 cells assessed as decrease in cell viability after 48 hrs by MTT assay. The class given is functional, cell-based. Conditions: A2780, 48 h. Put shortly:
as §4
On the technique in general: Formazan colour is commonly taken as a measure of viable cells.

The species entered for assay [7] is Homo sapiens. Briefly: (§5) Inhibition of 2-methoxy-5-(2,3,4-trimethoxyphenyl)-2,4,6-cycloheptatrien-1-one binding to colchicine binding site of tubulin (unknown origin) by fluorescence spectroscopic analysis. The procedure, abridged: (§6)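 Tubulin binding constants (Kb) were obtained from a competition assay against the colchicine-site fluorescent probe MTC, assuming 1:1 stoichiometry.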

Assay [8] is described as follows: as §5. Details: species or system Homo sapiens. The procedure, abridged:
as §6

The species entered for assay [9] is Homo sapiens. Briefly: Inhibition of 2-methoxy-5-(2,3,4-trimethoxyphenyl)-2,4,6-cycloheptatrien-1-one binding to colchicine binding site of tubulin (unknown origin) at 10 uM by fluorescence assay. The procedure, abridged:
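Fluorescence emission spectra were recorded at 350 nm excitation for 10 μM purified tubulin plus 10 μM MTC (a colchicine-site probe), with 10 μM test compound. Reference spectra were MTC with tubulin alone and MTC alone. The result is the percent decrease in MTC fluorescence.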

The species named for assay [10] is Homo sapiens. Briefly: Binding affinity to tubulin alpha/beta dimer (unknown origin) by TR-NOESY NMR spectroscopy.
The species entered for assay [11] is Homo sapiens. Briefly: Inhibition of tubulin assembly (unknown origin) assessed as decrease in pelleted microtubules up to 30 uM after 20 mins. The procedure, abridged: as §1
A short description of assay [12]: Cell cycle arrest in human A549 cells assessed as decrease in G1 phase population at 100 nM after 20 hrs by propidium iodide staining based flow cytometry. The assay is classed as functional. The procedure, abridged:
as §3

Assay [13] is filed under the species Homo sapiens. Briefly: Binding affinity to tubulin alpha/beta dimer (unknown origin) at 100 uM by STD-NMR method.
Assay [14] has as its system A549. Briefly: Binding affinity to alpha-tubulin in human A549 cells assessed as induction of microtubule depolymerization by measuring formation of abnormal type 4 spindles at 50 uM after 24 hrs by immunofluorescence microscopy. The assay is classed as cell-based. Put shortly:
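A549 cells exposed 24 h, DMSO vehicle control; microtubules stained with DM1A anti-α-tubulin monoclonal antibody and DNA with Hoechst 33342; cytoplasmic microtubule network and mitotic spindle morphology scored by immunofluorescence microscopy.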

Assay [15] is described as follows: Cell cycle arrest in human A549 cells assessed as decrease in G1 phase population at 25 uM after 20 hrs by propidium iodide staining based flow cytometry. The class given is functional. Put shortly: (§7)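 A549 cells grown 20 h with compound across 20 nM to 25 μM; DMSO as negative and paclitaxel (30−50 nM) as positive control; DNA content histograms by flow cytometry give percent of cells in each cell cycle phase.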
For orientation: A flow cytometer gives signals particle by particle.

Assay [16] is described as follows: Cell cycle arrest in human A549 cells assessed as accumulation at G2/M phase at 25 uM after 20 hrs by propidium iodide staining based flow cytometry. The class given is functional. The procedure, abridged:
as §7

Assay [17] can be described thus: Cell cycle arrest in human A549 cells assessed as accumulation at G2/M phase at 1 uM after 20 hrs by propidium iodide staining based flow cytometry. The assay is classed as functional. The procedure, abridged: as §3
Assay [18] has as its system A549. Briefly: Binding affinity to alpha-tubulin in human A549 cells assessed as induction of microtubule depolymerization by measuring formation of abnormal type 4 spindles at 1 uM after 24 hrs by immunofluorescence microscopy. The assay is classed as cell-based. The procedure, abridged:
as §2

A short description of assay [19]: Cell cycle arrest in human A549 cells assessed as decrease in G1 phase population at 1 uM after 20 hrs by propidium iodide staining based flow cytometry. The assay is classed as functional. The procedure, abridged: as §3

Usually inhibition stands for the percentage by which the read-out fell short of the control. The IC50 is the concentration that inhibits the measured activity by half. A word on the Kd: it is the concentration at which binding is half-saturated. Higher therefore signals weaker binding. Take `COc1cc([C@@H]2c3cc4c(cc3[C@H](O)[C@H]3COC(=O)[C@H]23)OCO4)cc(OC)c1OC` [PODOFILOX]: the inhibition in assay [1] is more than 80%; in assay [9], 68%. The result in [2] and in assay [3] was Active. The Activity in [4] was in the range of 70 to 80%. Further, the IC50 in assay [5] amounted to 15 nM; in assay [6], 18 nM. In addition, the Kb in assay [7] stood at 185 ×10⁵ /M. The same compound displayed a Kd in assay [8] of 54 nM.

As to `COc1ccc([C@@H]2c3cc4c(c(OC)c3C[C@H]3COC(=O)[C@@H]32)OCO4)cc1OC`, the result in assay [10], in assay [3], in [4], in assay [12] and in assay [13] was Active. Also, in [11], the inhibition entry is “Active”. For the same compound, the half-maximal inhibitory concentration (IC50) in assay [5] amounted to 33 nM; in [6], 84 nM. The Kb in assay [7] was found to be 11.8 ×10⁵ /M. In assay [8], this compound returned a dissociation constant (Kd) of 850 nM. Moreover, the inhibition in [9] amounted to 43%.

Consider `COc1c2c(cc3c1OCO3)[C@@H](c1ccc3c(c1)OCO3)[C@@H]1C(=O)OC[C@@H]1C2`, for which the outcome in [14], in assay [15] and in assay [16] was Active. Moreover, the figures for the concentration for half-maximal inhibition (IC50) in assay [5] and in assay [6] were 8670 nM and 12900 nM, respectively. Further, the inhibition result in assay [9] was “Active”.

Consider `COc1cc(C2=C3C(=O)OC[C@@H]3[C@@H](OC(C)=O)c3cc4c(cc32)OCO4)cc(OC)c1OC`, for which, in assay [11], the inhibition entry is “Active”. In addition, the half-inhibitory concentration (IC50) in assay [5] was found to be 263 nM; in [6], 587 nM. The result in [17], in [18] and in assay [19] was Active. Moreover, in assay [9], the inhibition worked out at 17%.

Regarding `COc1cc([C@@H]2c3cc4c(cc3[C@H](OC(C)=O)[C@H]3COC(=O)[C@H]23)OCO4)cc(OC)c1OC`, the inhibition in [1] was more than 80%; in assay [9], 65%. In addition, the result in [3], in assay [4], in assay [12] and in assay [13] was Active. Moreover, the IC50 in [5] was 25 nM; in [6], 34 nM. In [7], this compound yielded a Kb of 170 ×10⁵ /M. For the same compound, in assay [8], the Kd was found to be 58 nM.
